“And” between values parts separate entries of the source, which are not always exact repeats. Identical values can stand only once.
Experiments:
Type in all cases: functional
Plasmodium berghei [1] = assay: (§1) Antimalarial activity in Plasmodium berghei infected mice (Mus musculus) after 80 mg/kg subcutaneous dose
How it was run: (§2)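 Normal drug-sensitive P. berghei strain in mice. Compound dissolved or suspended in sesame or peanut oil, given parenterally as a single subcutaneous dose 72 h postinfection.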

Plasmodium berghei [2] = assay: Antimalarial activity in Plasmodium berghei infected mice (Mus musculus) after 160 mg/kg subcutaneous dose
How it was run: (§3)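 […] in mice infected with a normal drug-sensitive P. berghei strain. Compound dissolved or suspended in sesame or peanut oil, given as a single subcutaneous dose 72 h postinfection.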

Plasmodium berghei [3] = assay: as §1; how it was run: as §3; remark: listed apart in the source
Plasmodium berghei [4] = assay: Antimalarial activity in Plasmodium berghei infected mice (Mus musculus) after subcutaneous 320 mg/kg dose; how it was run: as §2
Plasmodium berghei [5] = assay: Antimalarial activity in Plasmodium berghei infected mice (Mus musculus) after 40 mg/kg subcutaneous dose; how it was run: as §3
Plasmodium berghei [6] = assay: Antimalarial activity in Plasmodium berghei infected mice (Mus musculus) after subcutaneous 160 mg/kg dose; how it was run: as §2
Plasmodium berghei [7] = assay: Antimalarial activity in Plasmodium berghei infected mice (Mus musculus) after subcutaneous 640 mg/kg dose; how it was run: as §2
Plasmodium berghei [8] = assay: Antimalarial activity in Plasmodium berghei infected mice (Mus musculus) after 20 mg/kg subcutaneous dose; how it was run: as §3
Plasmodium berghei [9] = assay: Antimalarial activity Plasmodium berghei infected mice (Mus musculus) after 640 mg/kg subcutaneous dose; how it was run: as §3

| Compound | No. of cured mice (Plasmodium berghei [1]) | Delta mean survival time (Plasmodium berghei [2]) | Delta mean survival time (Plasmodium berghei [3]) | No. of cured mice (Plasmodium berghei [4]) | Delta mean survival time (Plasmodium berghei [5]) | No. of cured mice (Plasmodium berghei [6]) | No. of cured mice (Plasmodium berghei [7]) | Delta mean survival time (Plasmodium berghei [8]) | Delta mean survival time (Plasmodium berghei [9]) | Delta mean survival time (Plasmodium berghei [9]; 640 mg/kg) |
| --- | --- | --- | --- | --- | --- | --- | --- | --- | --- | --- |
| CN(C)CCC/N=C1\CC(c2ccccc2C(F)(F)F)Cc2c1c(=O)c1cc(Cl)ccc1n2O (stereo not drawn) | 1 | 8 | 7.5 | 5 | 5.8 | 4 | 5 | – | – | – |
| CCCCNCCC/N=C1\CC(c2ccc(Cl)c(Cl)c2)Cc2c1c(=O)c1cc(Cl)ccc1n2O (stereo not drawn) | 1 | 10.6 | 9.1 | 5 | 9.4 | 4 | 5 | 4.4 | – | – |
| O=c1c2c(n(O)c3ccc(Cl)cc13)CC(c1cccc(C(F)(F)F)c1)C/C2=N\CCCN1CCCC1 (stereo not drawn) | – | 9.6 | 6 | 5 | 6.2 | 3 | 4 | – | 25.6 | – |
| O=C1CC(c2ccc([N+](=O)[O-])cc2)Cc2nc3ccc(Cl)cc3c(O)c21 (stereo not drawn) | – | 4.6 | – | – | 0.8 | – | 2 | – | 13.3 | – |
| O=C1CC(c2ccc(C(F)(F)F)cc2)Cc2c1c(=O)c1c(Cl)c(Cl)ccc1n2O (stereo not drawn) | – | 7 | 7.8 | 3 | 7 | 2 | 2 | 4.5 | – | 9.8 and 7 |
| Cc1ccc(C2CC(=O)c3c(n(O)c4ccc(Cl)cc4c3=O)C2)cc1 (stereo not drawn) | – | 3.1 | 2.8 | – | 0.6 | – | – | 0.8 | 6.9 | – |
| O=C1CC(c2ccccc2Cl)Cc2nc3ccc(Cl)cc3c(O)c21 (stereo not drawn) | – | 0.4 | 5.5 | – | 2.7 | 1 | 1 | 1.5 | 9.6 | – |
| CCCCNC(CC)C/N=C1\CC(c2cccc(C(F)(F)F)c2)Cc2c1c(=O)c1cc(Cl)ccc1n2O (stereo not drawn) | 1 | – | 10.9 | 5 | 6.8 | 5 | 5 | 5.6 | – | – |
| CCN(CC/N=C1\CC(c2ccc(Cl)c(Cl)c2)Cc2c1c(=O)c1cc(Cl)ccc1n2O)CC(C)(C)O (stereo not drawn) | 4 | – | 8 | 5 | 8.2 | 5 | – | 6.3 | – | – |
| Cc1ccc(C2CC(=O)c3c(nc4ccc(Cl)cc4c3O)C2)cc1 (stereo not drawn) | – | 8.7 | – | – | 3.9 | 2 | 2 | – | 11.7 | – |
| CN(C)CCC/N=C1\CC(c2cccc(C(F)(F)F)c2)Cc2nc3ccc(Cl)cc3c(O)c21 (stereo not drawn) | 1 | – | 14.6 | 5 | 6.6 | 5 | 5 | – | – | – |
| CCN(CCO)CCC/N=C1\CC(c2ccc(Cl)c(Cl)c2)Cc2c1c(=O)c1cc(Cl)ccc1n2O (stereo not drawn) | 1 | 10.1 | 9.6 | 5 | 8.6 | 3 | 5 | – | – | – |
| COc1ccccc1C1C/C(=N\CCCN(C)C)c2c(nc3ccc(Cl)cc3c2O)C1 (stereo not drawn) | – | 6.7 | – | – | 1.7 | – | 2 | – | 6.4 | – |
| CC1C(=O)c2c(n(O)c3ccc(Cl)cc3c2=O)CC1c1ccc(C(F)(F)F)cc1 (stereo not drawn) | 2 | – | 14.1 | 5 | 7.8 | 5 | 5 | 5.2 | – | – |
| COc1ccc(C2C/C(=N\CCCN(C)C)c3c(nc4ccc(Cl)cc4c3O)C2)cc1 (stereo not drawn) | – | 4.5 | – | – | 0.5 | – | 1 | – | 11.2 | – |
| O=C1c2c(nc3ccc(Cl)cc3c2O)CCC1c1ccccc1 (stereo not drawn) | – | 0 | 0 | – | 0.2 | – | – | – | 0 | – |
| O=C1CC(c2ccccc2Cl)Cc2c1c(=O)c1cc(Cl)ccc1n2O (stereo not drawn) | – | 4.5 | – | – | 4.6 | 1 | 4 | 1.7 | 9 | – |
| O=C1CC(c2ccccc2C(F)(F)F)Cc2c1c(=O)c1cc(Cl)ccc1n2O (stereo not drawn) | – | 4.5 | – | – | 2.7 | – | – | 0.6 | 8.3 | – |
| CC1C(=O)c2c(nc3ccc(Cl)cc3c2O)CC1c1ccc(C(F)(F)F)cc1 (stereo not drawn) | – | 12.8 | 7.5 | 5 | 5.7 | 2 | 4 | 3.9 | 8.8 | – |
| O=C1CC(c2ccc(C(F)(F)F)cc2)Cc2nc3ccc(I)cc3c(O)c21 (stereo not drawn) | – | 0.4 | – | – | 0.2 | – | – | – | 0.4 | – |
| O=C1CC(c2ccncc2)Cc2nc3ccc(Cl)cc3c(O)c21 (stereo not drawn) | – | 0.8 | – | – | 0.2 | – | – | – | 2.2 | – |
| O=C1CC(c2ccc(C(F)(F)F)cc2)Cc2nc3ccc([N+](=O)[O-])cc3c(O)c21 (stereo not drawn) | – | 2.8 | – | – | 4.1 | – | 1 | 0.7 | 6.9 | – |
| CN(C)CCC/N=C1\CC(c2ccc(C(F)(F)F)cc2)Cc2nc3c(Br)cc(Br)cc3c(O)c21 (stereo not drawn) | – | 0.2 | – | – | 0.2 | – | – | – | 0.4 | – |
| Cn1c2c(c(=O)c3cc(Cl)ccc31)C(=O)CC(c1ccc(Cl)c(Cl)c1)C2 (stereo not drawn) | – | 0.6 | – | – | 0 | – | – | – | 0.2 | – |
| CCC1C(=O)c2c(nc3ccc(Cl)cc3c2O)CC1c1ccc(C(F)(F)F)cc1 (stereo not drawn) | – | 1.2 | – | – | 0.6 | – | – | – | 1.6 | – |
| CN(C)CCC/N=C1\CC(c2ccc(C3CCCCC3)cc2)Cc2nc3ccc(Cl)cc3c(O)c21 (stereo not drawn) | – | 10.3 | 7.2 | 5 | 7 | 2 | 3 | 2.8 | 9.6 | – |
| O=C1CC(c2ccncc2)Cc2c1c(=O)c1cc(Cl)ccc1n2O (stereo not drawn) | – | 0.2 | – | – | 0 | – | – | – | 2 | – |
| O=C1CC(c2ccc(C3CCCCC3)cc2)Cc2nc3ccc(Cl)cc3c(O)c21 (stereo not drawn) | – | 0.2 | – | – | 0.2 | – | – | – | 1.6 | – |

— ChEMBL document CHEMBL1126276, “Synthesis and antimalarial properties of 1-imino derivatives of 7-chloro-3-substituted-3,4-dihydro-1,9(2H,10H)-acridinediones and related structures” (J Med Chem, 1992)
